# Experimental data as given in ChEMBL document CHEMBL1154998, “Enantioselective synthesis of (R)-(+)- and (S)-(-)-higenamine and their analogues with effects on platelet aggregation and experimental animal model of disseminated intravascular coagulation” (Bioorg Med Chem Lett, 2008).
# Active and inactive are the calls of the source. No cut-off for these calls is given here.
# Legend:
# Rattus norvegicus [1] = test: Effect on LPS-induced Sprague-Dawley rat disseminated intravascular coagulation model assessed as prolongation of activated partial […] time at 10 mg/day or 25 mg/day, po after 2 hrs of fasting for 2 consecutive days; type: functional, organism-based
# How it was run: (§1)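 Male Sprague–Dawley rats (230–270 g) dosed orally in distilled water once daily for 2 days. Ketamine anaesthesia 1 h after the second dose, then LPS 20 mg/kg in saline infused into the tail vein for 3 h. Citrated plasma was used for PT, aPTT and fibrinogen, serum for FDP (semi-quantitative kit, dilution method), and serum by analyzer for AST and BUN. Mean ± SEM, ANOVA with Tukey HSD, n = 6–13 per group.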
# Platelet [2] = test: Inhibition of epinephrine-induced platelet aggregation in rat blood; type: functional, cell-based
# Rattus norvegicus [3] = test: Effect on LPS-induced Sprague-Dawley rat disseminated intravascular coagulation model assessed as prolongation of prothrombin time at 10 mg/day or 25 mg/day, po after 2 hrs of fasting for 2 consecutive days; type: functional, organism-based; how it was run: as §1
# Rattus norvegicus [4] = test: Effect on Sprague-Dawley rat disseminated intravascular coagulation model assessed as suppression of LPS-induced aspartate aminotransferase levels at 10 mg/day or 25 mg/day, po after 2 hrs of fasting for 2 consecutive days; type: functional, organism-based; how it was run: as §1
# Platelet [5] = test: Inhibition of U46619-induced platelet aggregation in rat blood; type: functional, cell-based
# Rattus norvegicus [6] = test: Effect on LPS-induced Sprague-Dawley rat disseminated intravascular coagulation model assessed as amelioration of increased urea nitrogen levels at 10 mg/day or 25 mg/day, po after 2 hrs of fasting for 2 consecutive days; type: functional, organism-based; how it was run: as §1
# Platelet [7] = test: Inhibition of NaAA-induced platelet aggregation in rat blood; type: functional, cell-based
# Rattus norvegicus [8] = test: Effect on LPS-induced Sprague-Dawley rat disseminated intravascular coagulation model assessed as amelioration of increased fibrin degradation product levels at 10 mg/day or 25 mg/day, po after 2 hrs of fasting for 2 consecutive days; type: functional, organism-based; how it was run: as §1
# Rattus norvegicus [9] = test: Effect on Sprague-Dawley rat disseminated intravascular coagulation model assessed as prevention of LPS-induced decrease in fibrinogen level at 10 mg/day or 25 mg/day, po after 2 hrs of fasting for 2 consecutive days; type: functional, organism-based; how it was run: as §1
# Platelet [10] = test: Inhibition of ADP-induced platelet aggregation in rat blood; type: functional, cell-based
# How it was run: (§2)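 Rat heart blood in 2.2% citrate, spun at 200g for 10 min to give PRP, adjusted to 400–450 × 10⁶ platelets/ml with saline. PRP pre-incubated 3 min, then sample or vehicle added, with ADP (2–5 × 10⁻⁶ M) or collagen (2–5 × 10⁻⁶ g/ml) added 1 min later. Aggregation read on an aggregometer and the 50% inhibitory concentration determined.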
# Platelet [11] = test: Inhibition of collagen-induced platelet aggregation in rat blood; type: functional, cell-based; how it was run: as §2
Compound,Activity (Rattus norvegicus [1]),IC50 (Platelet [2]),Activity (Rattus norvegicus [3]),Activity (Rattus norvegicus [4]),IC50 (Platelet [5]),Activity (Rattus norvegicus [6]),IC50 (Platelet [7]),Activity (Rattus norvegicus [8]),Activity (Rattus norvegicus [9]),IC50 (Platelet [10]),IC50 (Platelet [11])
Oc1ccc(C[C@@H]2NCCc3cc(O)c(O)cc32)cc1 [(-)-HIGENAMINE],Active,1.6 µM,Active,Active,25 µM,Active,9.1 µM,Active,Active,–,–
Oc1cc2c(cc1O)[C@H](Cc1ccc3ccccc3c1)NCC2,Active,0.9 µM,Active,Active,61 µM,Active,6.2 µM,Active,Active,–,–
Oc1cc2c(cc1O)[C@@H](Cc1ccc3ccccc3c1)NCC2,Active,15 µM,Active,Active,49 µM,Active,7.9 µM,Active,–,–,–
Oc1cc2c(cc1O)[C@@H](Cc1cccc3ccccc13)NCC2,Active,2.4 µM,Active,–,20 µM,Active,11 µM,Active,–,–,–
Oc1ccc(C[C@H]2NCCc3cc(O)c(O)cc32)cc1 [(+)-HIGENAMINE],Active,14 µM,Active,Active,15 µM,Active,11 µM,Active,–,> 1000 µM,–
CC(=O)Oc1ccccc1C(=O)O [ASPIRIN],–,53 µM,–,–,340 µM,–,66 µM,–,–,> 1000 µM,420 µM
Oc1cc2c(cc1O)[C@H](Cc1cccc3ccccc13)NCC2,Active,0.38 µM,Active,–,16 µM,Active,5.6 µM,Active,–,270 µM,69 µM
